# Assay results taken from publication PMC9073098 (RSC Advances, 2019).
# Test: Absorption and fluorescence measurements
# Format: physicochemical
# Conditions: for Absorption maximum λmaxAb / Fluorescence quantum yield ΦF: CM : ACN (4 : 1, v/v); for Absorption maximum λmaxAb: RPMI 1640 cell medium pH 7.5, 25 °C, c = 0.6 μM; for Fluorescence quantum yield ΦF: cell medium pH 7.5, 25 °C, average of three measurements; for Extinction coefficient ε: PB : ACN (4 : 1, v/v), 10 mM phosphate buffer pH 7.5, 25 °C
# In short: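 UV-Vis absorption and corrected fluorescence spectra at 25 °C in 1 cm quartz cells, ~0.5–0.6 μM dye in 10 mM phosphate buffer pH 7.5 or RPMI 1640 medium pH 7.5 (serum containing acetylcholinesterase). Excitation 532 and 710 nm. ΦF relative to ICG in methanol (0.044) and Cy3 in PBS (0.04), absorbance 0.04–0.06 at excitation. Three independent measurements averaged, reproducibility within 5%.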
Compound,Absorption maximum λmaxAb,Fluorescence quantum yield ΦF,Extinction coefficient ε
"CN1C(=CC=C2CCCC(=CC=C3N(CCCCCC(=O)O)c4ccccc4C3(C)C)C2=O)C(C)(C)c2ccccc21 [RD, 6-(3,3-Dimethyl-2-(2-(2-oxo-3-(2-(1,3,3-trimethylindolin-2-ylidene)ethylidene)cyclohexylidene)ethylidene)indolin-1-yl)hexanoic acid]",526 nm,2.6 ± 0.1%,57 000 M^−1 × cm^−1
"C[N+]1=C(C=CC2=C(OC(=O)CCCc3ccc(N(CCCl)CCCl)cc3)C(=CC=C3N(CCCCCC(=O)O)c4ccccc4C3(C)C)CCC2)C(C)(C)c2ccccc21 [IRD-CLB, 2-(2-(2-((4-(4-(bis(2-chloroethyl)amino)phenyl)butanoyl)oxy)-3-(2-(1-(5-carboxypentyl)-3,3-dimethylindolin-2-ylidene)ethylidene)cyclohex-1-en-1-yl)vinyl)-1,3,3-trimethyl-3H-indol-1-ium]",785 nm,6.3 ± 0.5%,160 000 M^−1 × cm^−1
